These results are taken from ChEMBL document CHEMBL3745688, “Discovery of novel hybrids of diaryl-1,2,4-triazoles and caffeic acid as dual inhibitors of cyclooxygenase-2 and 5-lipoxygenase for cancer therapy” (Eur J Med Chem, 2016).

Assay [1] has as its target T1, Prostaglandin G/H synthase 2 (Rattus norvegicus, UniProt P35355).
T1 sequence (P35355 whole entry): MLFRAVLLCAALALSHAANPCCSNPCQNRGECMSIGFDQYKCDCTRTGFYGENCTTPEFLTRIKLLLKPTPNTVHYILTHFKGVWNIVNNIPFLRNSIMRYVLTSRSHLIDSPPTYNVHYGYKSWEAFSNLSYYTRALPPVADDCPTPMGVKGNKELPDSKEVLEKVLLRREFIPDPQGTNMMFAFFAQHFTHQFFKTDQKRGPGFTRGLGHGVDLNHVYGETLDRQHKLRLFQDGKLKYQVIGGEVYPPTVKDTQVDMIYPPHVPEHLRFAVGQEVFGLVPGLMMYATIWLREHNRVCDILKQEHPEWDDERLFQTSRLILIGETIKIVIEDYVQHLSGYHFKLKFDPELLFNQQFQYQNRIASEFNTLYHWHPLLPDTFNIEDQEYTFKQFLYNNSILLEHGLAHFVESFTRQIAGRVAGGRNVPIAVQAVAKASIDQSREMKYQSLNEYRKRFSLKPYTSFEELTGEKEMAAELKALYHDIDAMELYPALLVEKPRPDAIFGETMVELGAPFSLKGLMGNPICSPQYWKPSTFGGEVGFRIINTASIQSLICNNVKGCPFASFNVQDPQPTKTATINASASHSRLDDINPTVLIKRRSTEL
Put plainly: Inhibition of COX2 in rat abdominal macrophages assessed as PGE2 production pretreated for 30 mins followed by addition of 10 uM arachidonic acid as substrate for 20 mins by EIA.

Assay [2] relates to A549. Put plainly: Induction of apoptosis in human A549 cells after 3 days by annexinV-APC/7-AAD staining based flow cytometry. In kind it is functional, cell-based.
Assay [3] has as its system A549. Put plainly: Induction of apoptosis in human A549 cells assessed as early apoptotic cells at 25 uM after 72 hrs by annexinV-APC/7-AAD staining based flow cytometry (reference value: 5.7%). Format: functional.
Assay [4] deals with A549. Put plainly: Induction of apoptosis in human A549 cells assessed as late apoptotic cells at 25 uM after 72 hrs by annexinV-APC/7-AAD staining based flow cytometry (reference value: 1.81%). In kind it is functional. For orientation: In flow cytometry, cells or beads pass a laser one at a time.
The target of assay [5] is T2, Polyunsaturated fatty acid 5-lipoxygenase (Rattus norvegicus, UniProt P12527).
T2 sequence (P12527 whole entry): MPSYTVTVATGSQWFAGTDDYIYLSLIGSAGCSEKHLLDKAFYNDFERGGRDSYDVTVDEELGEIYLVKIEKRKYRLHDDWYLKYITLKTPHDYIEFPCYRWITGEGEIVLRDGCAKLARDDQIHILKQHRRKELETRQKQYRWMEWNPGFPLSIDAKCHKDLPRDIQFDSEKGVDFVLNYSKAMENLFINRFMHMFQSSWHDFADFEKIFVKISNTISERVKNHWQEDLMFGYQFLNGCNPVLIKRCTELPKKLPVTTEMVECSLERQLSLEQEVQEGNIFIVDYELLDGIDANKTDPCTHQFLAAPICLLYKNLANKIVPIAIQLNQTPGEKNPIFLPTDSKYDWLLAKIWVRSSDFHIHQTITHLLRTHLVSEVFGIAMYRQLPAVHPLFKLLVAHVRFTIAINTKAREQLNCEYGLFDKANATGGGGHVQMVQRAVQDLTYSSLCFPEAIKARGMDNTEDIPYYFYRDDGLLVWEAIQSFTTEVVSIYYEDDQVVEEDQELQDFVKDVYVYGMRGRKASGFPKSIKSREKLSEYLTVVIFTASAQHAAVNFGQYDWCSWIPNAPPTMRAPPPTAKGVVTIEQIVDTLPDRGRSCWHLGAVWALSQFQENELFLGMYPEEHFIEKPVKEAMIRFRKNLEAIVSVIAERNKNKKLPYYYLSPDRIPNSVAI
Put plainly: Inhibition of 5-LOX in Sprague-Dawley rat leukocytes assessed as A23187 stimulated LTB4 production pretreated for 30 mins followed by addition of A23187 for 30 mins by EIA. In kind it is cell-based. The method in brief: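 Rat peritoneal leukocytes collected from Sprague-Dawley rats primed i.p. with 0.2% glycogen (20 mL/kg). Cells in Hanks solution plated at 1.0×10^6/well and held 10 min at 37 °C. Pretreated 30 min with L-cysteine (10 mM), indomethacin (1 mg/L) and compound or DMSO. A23187 added for 30 min. LTB4 in the clarified supernatant measured by EIA; % inhibition from OD; IC50 by Bliss method.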

Assay [6] can be described thus: Antiproliferative activity against mouse B16F10 cells after 72 hrs by MTT assay. In kind it is functional, cell-based. The note with it: B16-F10, 72 h. The method in brief: (§1)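 Cells seeded at 5×10^4/well, grown 24 h at 37 °C in 5% CO₂, then exposed to compounds dissolved in DMSO at a range of concentrations for 72 h. MTT (5 mg/mL in PBS) added for 4 h, then OD read at 570 nm. IC50 taken from dose-response curves, mean ± S.D. of three independent experiments.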
(Tetrazolium dyes change colour on reduction, which living cells bring about.)

Assay [7] has as its system A549. Put plainly: Cell cycle arrest in human A549 cells assessed as accumulation at G1 phase at 25 uM after 72 hrs by propidium iodide staining based flow cytometry (reference value: 53.66%). In kind it is functional.
For assay [8], the system named is A549. Put plainly: Induction of apoptosis in human A549 cells assessed as necrotic cells at 1 uM after 72 hrs by annexinV-APC/7-AAD staining based flow cytometry (reference value: 0.41%). Format: functional.
Assay [9] relates to A549. Put plainly: Cell cycle arrest in human A549 cells assessed as accumulation at G2 phase at 5 uM after 72 hrs by propidium iodide staining based flow cytometry (reference value: 3.88%). In kind it is functional.
A short description of assay [10]: Selectivity index, ratio of IC50 for rat COX2 to IC50 for calf COX1. Summed up: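 Ratio of COX-2 IC50 to COX-1 IC50. COX-2 was measured in rat peritoneal macrophages: 1.0×10^6/well in RPMI 1640 with 5% FCS, grown 24 h, COX-1 inactivated with 1 mM aspirin, COX-2 induced with LPS 1 µg/mL for 6 h, compound added for 30 min, then arachidonic acid 10 µM for 20 min, PGE2 read by EIA. COX-1 was measured in calf aortic endothelial cells by 6-keto-PGF1α radioimmunoassay.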

In assay [11] the test system is A549. Put plainly: Induction of apoptosis in human A549 cells assessed as viable cells at 25 uM after 72 hrs by annexinV-APC/7-AAD staining based flow cytometry (reference value: 92.08%). In kind it is functional. The note with it: A549, 72 h, read-out: Activity.
Assay [12] has as its system A549. Put plainly: Cell cycle arrest in human A549 cells assessed as accumulation at S phase at 25 uM after 72 hrs by propidium iodide staining based flow cytometry (reference value: 42.46%). In kind it is functional.
Assay [13] deals with A549. Put plainly: Induction of apoptosis in human A549 cells assessed as viable cells at 1 uM after 72 hrs by annexinV-APC/7-AAD staining based flow cytometry (reference value: 92.08%). Format: functional. To be noted: A549, 72 h, read-out: Activity.
Assay [14] deals with A549. Put plainly: Cell cycle arrest in human A549 cells assessed as accumulation at G2 phase at 25 uM after 72 hrs by propidium iodide staining based flow cytometry (reference value: 3.88%). Format: functional.
The test system of assay [15] is A549. Put plainly: Induction of apoptosis in human A549 cells assessed as late apoptotic cells at 5 uM after 72 hrs by annexinV-APC/7-AAD staining based flow cytometry (reference value: 1.81%). Format: functional.
A short description of assay [16]: Antiproliferative activity against human Caco2 cells after 72 hrs by MTT assay. The note with it: Caco-2, 72 h. In kind it is functional, cell-based. Summed up:
as §1

A short description of assay [17]: Antiproliferative activity against human PC3 cells after 72 hrs by MTT assay. The note with it: PC-3, 72 h. In kind it is functional, cell-based. The method in brief:
as §1

pIC50: −log10 of the molar value.

Usually pIC50 stands for the negative decadic logarithm of the IC50, by convention in mol/L. Regarding `CS(=O)(=O)c1ccc(-c2nc(SCCCOC(=O)/C=C/c3ccc(O)c(O)c3)nn2-c2ccc(F)cc2)cc1`, the pIC50 in [1] is 6.74; in [5], 6.15; in assay [6], 4.98; in assay [16] it was 4.95; in assay [17], 5.00. Further, the Activity entry in the assay on A549 [2] was “Dose-dependent effect”; in the assay on A549 [3] it was 37.2%; in the assay with A549 [4], 6.15%; in the assay with A549 [7] it was 47.29%; in the assay on A549 [8] it was 0.91%; with A549 [9], 13.76%. The Activity was 32.19% in the assay on A549 [12], 20.53% in the assay with A549 [14] and 6.37% in the assay on A549 [15]. Moreover, in assay [10], the Ratio IC50 stood at 0.014. In the assay on A549 [11], the viability at 25 µM is 55.1%. Besides, the viability at 1 µM with A549 [13] came to 86.2%.
